Screening data (PubChem)
T cruzi repl: T. cruzi replication inhibition | 300,000 compounds, 1.4% hits | T. cruzi beta-gal in NIH3T3, luminescence, 90 h | AID 1885 | inhibition, % (test concentration not listed);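 active means mean inhibition across valid replicates above about 55%, limit read from the data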;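 further: signal also drops with host cell toxicity which is not excluded here; 0% = plate median of DMSO wells and 100% = zero luminescence signal; higher percent means less beta-gal luminescence so fewer parasites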
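System – NIH/3T3 host cells with β-galactosidase reporter T. cruzi · Doses – single 50 nL compound addition per well in DMSO · Reagent – 5000 T. cruzi trypomastigotes/well · Medium – Low-serum DMEM with 2% FBS · Timing – ≥90 h infection period, 3 h prior cell attachment · Evaluation – parasite load inhibition, % · Technique – GalScreen luminescence, 60 min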
CHOP inhibitor: CHOP inhibition in unfolded protein response; CHO-K1 CHOP-promoter luciferase, tunicamycin-induced, 15-18 h; inhibition, % at 10 µM; 220,000 compounds, 3.8% hits; AID 2732;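 active means compounds that reduced the stress-induced luciferase reporter signal by more than about 70% of percent inhibition, limit read from the data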;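 further: 0% = tunicamycin plus vehicle and 100% = wells without tunicamycin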
CHOP UPR activ: activators of apoptotic arm of unfolded protein response (CHOP) | 330,000 compounds, 0.34% hits | AID 449763 | CHO-CHOP luciferase reporter, UPR activation, luminescence; percent of tunicamycin response over DMSO baseline | activation, % at 10 µM;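 active means at 10 µM dose, activation of 40% or more, normalized to positive control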;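 further: 100% = tunicamycin at 10 µg/mL and 0% = DMSO alone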
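assay system = CHO CHOP reporter cells | amount = 500 CHO-CHOP cells per well | buffer or medium = F12 with 10% FBS | incubation = 16-18 h cell attachment, then 6 h compound exposure, 37 °C | detection = luminescence read with Steady-Glo | read-out = percent activation relative to tunicamycin control | controls = tunicamycin high control, DMSO low control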
Dynein cargo inh: blocks dynein driven cargo transport along microtubules | 3617.4 mouse cells, GR-EGFP nuclear translocation imaging; test concentration mostly 20 µM; stimulated with dexamethasone, 1 µM; hits give low values | z-score, hits read low | 220,000 compounds, 0.47% hits | AID 1381;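 active means plate z-score of nuclear minus cytoplasmic receptor signal below a set negative limit, without overly bright fluorescence or cell loss, cut at about -3.5 in these data, passing the limit was not always enough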;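 further: z-score of nuclear minus cytoplasmic ring GR-EGFP intensity difference per well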
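Buffer or medium: tet-free, stripped-serum medium; reagent: dexamethasone at 1.0 µM final, 30 min; incubation: 48 h induction, 1 h compound, 30 min dex at 37 °C; measured by: formaldehyde fixation, Hoechst nuclear stain, 10x automated fluorescence imaging; read-out: nuclear-to-cytoplasmic GR-EGFP distribution per well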
Lmaj promast: inhibitors of Leishmania major promastigote growth; Leishmania major promastigotes, resazurin fluorescence viability; AID 1063; 200,000 compounds, 9% hits; inhibition, % at 10 µM; in the data active means inhibition above about 50%;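 further: promastigotes grown with compound for 44 hours at 28 °C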
UPR XBP1 act: adaptive UPR (XBP1) activation. CHO-XBP1 luciferase reporter, IRE1-XBP1 UPR activation, luminescence; percent of tunicamycin response, DMSO as zero. activation, % at 20 µM. 330,000 compounds, 0.33% hits. AID 463104;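 active means versus positive control, 20 µM dose yields 30% or more activation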;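 further: 100% = tunicamycin at 10 µg/mL and 0% = DMSO only wells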
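incubation = overnight seeding at 37 °C, 6 h compound treatment at 37 °C | assay system = CHO-XBP1 cells stably carrying IRE1-XBP1-driven luciferase reporter | input = 1000 cells per well | detection = luciferase luminescence | dosing = single point, 20 µM final compound, 1% DMSO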
* marks the source's active call; other numbers are inactive results; nt = no result given. Only a selection was taken, and hits are over-represented in it overall.

SMILES | T cruzi repl | CHOP inhibitor | CHOP UPR activ | Dynein cargo inh | Lmaj promast | UPR XBP1 act
CCOc1ccc(C)cc1S(=O)(=O)n1ccc(C)n1 | -4.9 | 18.4 | -0.8 | -0.731 | 4.4 | -0.5
CCOC(=O)c1cc(CC)sc1NC(=O)c1ccc([N+](=O)[O-])c(N2CCOCC2)c1 | -16.3 | -26.5 | 0.9 | 2.52 | 7.8 | 4.5
FC(F)Sc1ccc(-n2c(-c3ccc(Cl)cc3)c[n+]3c2CCC3)cc1 | 14.1 | 5.6 | -2.2 | -0.179 | 25.4 | -2.0
CN(C)S(=O)(=O)c1ccc(NC(=O)Cc2ccc(S(=O)(=O)N3CCOCC3)s2)cc1 | -9.8 | 13.6 | 0.7 | 0.906 | -2.9 | -1.0
CC1=C(C(=O)OC(C)C)C(c2cccnc2)C2=C(CC(C)(C)CC2=O)N1 (configuration not stated) | 39.1 | 21.1 | -1.6 | 2.54 | 92.0* | -4.5
C/C(=N\NC(=O)c1cc2c(s1)CCC(C)C2)c1ccc[nH]1 (configuration not stated) | nt | nt | 1.8 | nt | nt | 0.0
O=C(COc1ccc(Br)cc1)NCCNC(=O)c1ccccn1 | -15.4 | nt | 2.3 | nt | nt | -4.4
O=C(CSc1nc2ccccc2c(=O)n1-c1ccc(OC(F)F)cc1)NC1CC1 | nt | nt | 0.0 | nt | nt | 2.3
COc1ccc(NC(=O)C(=O)NCCC2CCCCN2S(=O)(=O)c2ccccc2)cc1 (configuration not stated) | 8.1 | nt | 0.3 | nt | nt | -2.9
Cc1ccsc1/C=C(\CC(=O)O)c1nc2ccccc2o1 | 2.1 | nt | 3.2 | nt | nt | 0.2
Cc1ccc(C2=NN(C(=O)CN3CCN(C4CCS(=O)(=O)C4)CC3)C(c3ccco3)C2)cc1 (configuration not stated) | nt | nt | -0.8 | nt | nt | 12.7
O=[N+]([O-])c1ccc(N2CCCCC2)cc1NCCOc1ccccc1 | 9.4 | 9.8 | -2.0 | 0.68 | 69.2* | -0.1
NC(=O)C1CCN(C(=O)c2ccccc2SCC(=O)NCC2CCCCC2)CC1 | -0.7 | nt | 1.2 | nt | nt | -5.4
CC(C)(C)c1ccc(-c2cn(-c3ccc(Br)cc3)c3[n+]2CCCS3)cc1 | 38.6 | 49.1 | nt | -1.14 | 100.4* | nt
CCN1CCN(CCNC(=O)C2CCCN(Cc3nc(-c4cccc(Cl)c4)oc3C)C2)CC1 (configuration not stated) | 23.4 | 6.8 | -3.3 | 0.383 | 94.1* | -2.0
CN(C)CCCN(C(=O)c1ccc(S(=O)(=O)N2CCc3ccccc32)cc1)c1nc2ccc(F)cc2s1 | 44.0 | nt | 2.6 | nt | nt | 5.3
CCn1c(=O)n(CC)c2cc(N3CCCC3)c(NC(=O)c3cc(Cl)ccc3OC)cc21 | 43.6 | nt | 1.0 | nt | nt | 0.2
CCCc1ccc(OC(=O)c2ccc(O)cc2Cl)cc1 | 30.3 | 87.1* | 5.5 | 0.927 | 5.4 | 3.7
Oc1c(Cl)cc(Cl)c2cccnc12 | 43.1 | -13.9 | nt | 0.228 | 96.0* | nt
Cc1ccc(OCCCN2CCCC2)c(C)c1 | 11.8 | 16.8 | -3.2 | -0.156 | 97.1* | -1.7
O=C(c1cn(-c2ccccc2)nc1-c1ccc(F)cc1)N1CCOCC1 | -2.8 | 9.0 | -0.1 | 0.223 | -6.6 | 1.8
COc1cc(/C=N/NC(=O)Cc2csc(C)n2)ccc1OCC(C)C | 13.5 | -1.4 | 1.0 | 0.962 | 14.8 | 2.5
COc1cc(CNC(C)(C)CO)cc(Br)c1OCc1ccccc1 | 0.8 | -11.7 | 1.3 | 0.443 | 79.7* | -0.8
Cc1ccc2c3c(cccc13)-c1ccccc1C2=O | 10.7 | 37.2 | 7.5 | -0.208 | 30.7 | 1.5
COC(=O)c1ccc(CSc2nc3c(cnn3-c3ccc(C)cc3)c(=O)[nH]2)o1 | 2.7 | 62.4 | -1.1 | -0.0571 | 4.2 | 5.1
SMILES | T cruzi repl | CHOP inhibitor | CHOP UPR activ | Dynein cargo inh | Lmaj promast | UPR XBP1 act
O=C(NC1CC2CCCC(C1)N2Cc1ccccc1)C1CCCCC1 (configuration not stated) | 21.1 | 1.1 | -2.2 | 1.06 | 83.6* | 6.1
Cc1ccccc1C(=O)OC1CCN(C)CC1 | 59.2* | nt | 2.4 | nt | nt | -2.3
CCOC(=O)c1sc2nc(CC(=O)OC)nc(N3CCN(c4ccc(OC)cc4)CC3)c2c1C | 63.1* | 15.7 | -1.0 | -0.318 | 21.1 | -3.0
O=C(N/N=C/c1ccco1)c1cccc(N2Cc3ccccc3C2)c1 | -5.0 | 31.7 | 2.7 | -0.768 | -10.5 | -1.2
Cc1ccsc1/C=N/NC(=O)c1cccs1 | 1.4 | -12.1 | 7.8 | 0.905 | -8.9 | 1.7
Cc1cc(C)c2c(=O)n(CC(=O)Nc3cccc(Cl)c3C)sc2n1 | 57.6* | -25.6 | 1.2 | -1.1 | nt | -1.2
Cc1ccc(S(=O)(=O)N2CCC[C@H]2C(=O)Nc2ccc(F)cc2C)cc1 | nt | nt | -1.3 | nt | nt | -4.1
CCc1ccc2c(c1)C(C)=CC(C)(C)N2 | 6.3 | 47.5 | -0.5 | 0.287 | 66.2* | 0.2
CC(C)(C)C(=O)N1CCc2cc(-c3csc(N)n3)ccc21 | 7.9 | 16.7 | -4.7 | -0.757 | 58.6* | -9.2
O=C(CNC(=O)c1ccccc1F)NCc1ccncc1 | nt | nt | -1.4 | nt | nt | 0.2
CCOC(=O)c1ccc(NC(=O)COc2ccccc2CNCCO)cc1 | nt | 16.7 | 0.1 | -0.311 | 18.0 | -3.5
Cc1csc(NC(=O)CCCSc2nc3ccccc3s2)n1 | -11.0 | 31.1 | -0.5 | -0.687 | 1.1 | -0.2
Cc1nc(-c2ccc(NC(=O)c3ccccc3Br)cc2)cs1 | 12.5 | 27.3 | 6.8 | -0.512 | 71.5* | 1.9
Cc1nnc(SCC(=O)NC23CC4CC(CC(C4)C2)C3)s1 | -13.7 | 6.8 | 2.2 | 0.163 | -0.3 | 0.1
CCCCOc1c(Cl)cc(CNC(C)(C)CO)cc1OCC | 42.3 | 25.8 | 1.2 | 2.9 | 41.6 | 1.0
CC(CC(=O)N1CCN(c2ccc(C(F)(F)F)cn2)CC1)n1ccnc1 (configuration not stated) | 67.5* | 0.8 | -1.0 | -0.179 | 11.4 | -3.2
O=C(c1cc(-c2ccccc2)n[nH]1)N1CCc2c([nH]c3ccccc23)C1c1ccccn1 (configuration not stated) | 29.1 | 62.5 | 0.0 | -0.0935 | 85.7* | 0.5
Cc1ccc2nc(SCC(=O)N/N=C/c3ccco3)cc(C)c2c1 | -3.0 | 46.4 | -0.7 | -0.37 | 16.3 | -3.2
CC(C)NC(=O)C1CCN(C2CCN(CC3CC=CCC3)CC2)CC1 (configuration not stated) | 13.8 | -14.5 | -0.9 | 1.42 | 8.6 | 0.1
CCCn1nc(C(=O)NNC(=O)CSC(C)C(=O)Nc2cc(C)on2)c2ccccc2c1=O (configuration not stated) | 9.9 | nt | -1.5 | nt | nt | -0.6
CN1CCCN(S(=O)(=O)c2ccc(Cl)c(Cl)c2)CC1 | 1.0 | 31.3 | nt | -0.846 | 82.0* | nt
